Data on 26 molecules can be found in PubChem BioAssay AID1656 (Sanford-Burnham Center for Chemical Genomics, 2009).

The term inhibition denotes the relative decrease from the control value, in per cent.

Hit rate of the full screen: of about 240,000 compounds, about 950 (0.4%) were called active.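 How the source made its calls: active means lipid droplet intensity inhibited by at least 50%, with more than 500 cells counted; inconclusive means wells with under 300 cells, treated as cytotoxic; inactive means the rest.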 For the sample, actives were picked, then their nearest neighbours and some compounds at random.

The assay in a line: oleate-induced lipid droplet accumulation in AML12 cells – imaging, high-throughput imaging, BODIPY stain, primary screen (AID 1656).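 On cell count: cells counted across two imaged fields per well.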 Particulars: AML12 mouse hepatocytes, oleate lipid droplets, at 6.5 µM; cell count: measured here: cell count, cytotoxicity flag; inhibition: stronger effect = higher value. A digest of the protocol:
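Assay system: AML12 hepatocytes (mouse) / Also added: 100 µM oleic acid challenge / Times: overnight treatment with compound plus oleate / Detection: high-content imaging of BODIPY-stained droplets and DAPI nuclei / Evaluation: % inhibition of lipid droplet signal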
For the molecule `COc1ccc(/C=N/N=C2/C(=O)Nc3ccccc32)cc1O`, the cell count worked out at 676 cells and the inhibition was 9.7% (inactive).
For `O=C(CSc1nc2nccnc2c(=O)n1Cc1cccs1)Nc1ccccc1F`, in that order: 782 cells and 2.9% (inactive).
Regarding `Cc1cccnc1CC(C)NC(=O)c1cc(COc2cncc(Cl)c2)on1` (configuration not stated), the cell count is 704 cells and the inhibition was 3.6% (inactive).
For `Cc1cc(N2CCN(c3ccccc3)CC2)nc(N2CCOCC2)n1`, in that order: 649 cells and -5.7% (inactive).
For `CCC1=Nc2cc(C(=O)NCCN3CCCC3)ccc2Sc2ccc(C)cc21`, in that order: 726 cells and 4.6% (inactive).
As for `Cc1c(C(=O)NCC(c2ccco2)N2CCCC2)oc2ccc(Cl)cc12` (configuration not stated), the cell count was found to be 736 cells and the inhibition is 2.8% (inactive).
Consider `Cc1c(C(=O)NCc2ccccc2)cnn1-c1ccccc1`, for which the cell count turned out to be 684 cells and the inhibition is 56.3% (active).
For `COc1ccc(CCNC(=O)COC(=O)/C=C/c2cccs2)cc1OC`, in that order: 727 cells and 2.8% (inactive).
In the case of `COc1cc(/C=N/NC(=O)c2ccoc2C)ccc1OCCN1CCCCC1`, the cell count worked out at 729 cells and the inhibition is 4.7% (inactive).
The matching figures for `CCC1=C(C(=O)OC)C(c2cc(OC)ccc2OC)C(C#N)=C(N)O1` (configuration not stated): 697 cells and -12.3% (inactive).
The matching figures for `Cc1sc2nc(SCCO)n(-c3ccccc3)c(=O)c2c1C`: 835 cells and -15% (inactive).
The matching figures for `COc1ccc(-c2c(C#Cc3ccccc3)c3ccccc3n2C)cc1`: 742 cells and -11.3% (inactive).
Turning to `COc1ccc(CN(CC(=O)NC2CCCC2)C(=O)CCC(=O)Nc2cc(C)on2)cc1`, the cell count is 702 cells and the inhibition is -31.7% (inactive).
The matching figures for `O=C(Nc1ccccc1C(=O)Nc1ccncc1)c1ccc([N+](=O)[O-])cc1`: 805 cells and 10.9% (inactive).
For `CCOc1ccc(CCNC(=O)CSc2cc(=O)n(C)c3ccc(Cl)cc23)cc1OCC`, in that order: 659 cells and 93.9% (active).
The matching figures for `CCCN1CCn2c3c(c4cc(Br)ccc42)CCCC31` (configuration not stated): 795 cells and -5.9% (inactive).
Regarding `CCN(C(=O)COc1ccc(C(=O)c2ccccc2)cc1)c1ccccc1`, the cell count amounted to 592 cells and the inhibition was -18.3% (inactive).
Turning to `COc1cc(/C=N/NC(=O)Nc2ccccc2)ccc1OCCOc1ccccc1C`, the cell count is 674 cells and the inhibition is 94.6% (active).
`COc1cc(SC)ccc1C(=O)N(Cc1ccccc1)c1ccccc1`: the cell count stood at 608 cells and the inhibition is -8.6% (inactive).
In the case of `Cc1c2cnn(CC(=O)NCc3ccccn3)c(=O)c2c(C)n1Cc1ccc(Cl)cc1`, the cell count came to 683 cells and the inhibition was -9.1% (inactive).
As to `COc1ccc(N(Cc2cc3ccc(C)cc3[nH]c2=O)S(=O)(=O)c2ccccc2)cc1`, the cell count came out at 764 cells and the inhibition was -6.7% (inactive).
The matching figures for `COC(=O)c1cc(NS(=O)(=O)c2ccc3c(c2)c(=O)n(C)c(=O)n3C)cc(C(=O)OC)c1`: 716 cells and -11.5% (inactive).
Take `O=C1Nc2ccc(Br)cc2/C1=N/N=C/C1=C(N2CCOCC2)C(=C\c2ccccc2)/CC1`: the cell count turned out to be 750 cells and the inhibition is 55.6% (active).
In the case of `O=C(c1ccccc1)N1N=C(c2ccccc2O)CC1c1ccc(Br)cc1` (configuration not stated), the cell count amounted to 868 cells and the inhibition was 1.5% (inactive).
For `COc1cccc(N2CCN(c3ccc4nnc(CCC(=O)N5CCN(C)CC5)n4n3)CC2)c1`, in that order: 633 cells and -28.1% (inactive).
As for `CSc1ccccc1C(=O)NCc1ccccc1`, the cell count turned out to be 673 cells and the inhibition was 4% (inactive).
